An excerpt weighted towards active compounds, which were near 2% of everything screened.
PfM18AAP inh-1 = blocks P. falciparum M18 aspartyl aminopeptidase. 1.2% of 290,000 active. AID 1822. recombinant PfM18AAP, H-Glu-NHMec fluorogenic cleavage. inhibition, % at 7.35 µM;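 active = inhibition above the campaign mean inhibition over all tested compounds plus 3 SD, cut at about 28% in these data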
L929 necroptosis = L929 zVAD cell death inhibition. viability rescue, % at 10 µM. AID 1377. L929 zVAD necroptosis rescue, ATP luminescence, 24 h; with zVAD 60 µM. 0.38% of 220,000 active;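 active = activation, scaled between plate controls, above about 75%, limit read from the data; inactive = activation under that limit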
Tb hexokinase = T. brucei hexokinase 1 inhibition; inhibition, % at 10 µM; recombinant TbHK1, G6PDH-coupled NADH A340; AID 1430; 0.11% of 220,000 active;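 active = inhibition of 50% or more in the single-dose primary screen; inactive = inhibition below 50%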
RBBP9 inh = inhibitors of human serine hydrolase RBBP9 | recombinant RBBP9, FP-Rh probe fluorescence polarization | inhibition, % at 7.94 µM | 0.2% of 220,000 active | AID 1515;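 active = inhibition above the campaign mean of all tested compounds plus 3 SD, cut at about 14% in these data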
Target sequence (O75884 whole entry, looked up): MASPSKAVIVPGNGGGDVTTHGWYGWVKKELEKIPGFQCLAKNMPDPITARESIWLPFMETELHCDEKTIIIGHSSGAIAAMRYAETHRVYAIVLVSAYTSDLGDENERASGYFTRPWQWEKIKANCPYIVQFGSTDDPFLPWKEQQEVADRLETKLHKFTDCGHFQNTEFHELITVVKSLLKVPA
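Controls: DMSO-treated enzyme wells and wells lacking RBBP9 | Material: RBBP9 protein | Technique: Fluorescence polarization | Replication: Single well per compound, no replicates | Buffer or medium: Tris-NaCl-Pluronic buffer, pH 8.0 | Timing: 30 min compound preincubation, 45 min probe labeling, 25 °C | Read-out basis: Percent inhibition from mP, scaled between DMSO and no-protein wells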
Lipid droplet = hepatic lipid droplet formation modulation; AML12 mouse hepatocytes, oleate lipid droplets, BODIPY imaging; inhibition, % at 6.5 µM; 0.4% of 240,000 active; AID 1656;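 active = lipid droplet intensity inhibited by at least 50%, with more than 500 cells counted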
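Assay system: AML12 mouse liver cells | Compound: 6.5 µM single-point dosing | Schedule: Overnight exposure | Technique: Fluorescence imaging, 20x objective, two fields per well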
TNF death inh = inhibitors of TNF-alpha induced necroptosis in Jurkat FADD-/- cells; 0.068% of 220,000 active; Jurkat FADD-/- TNF necroptosis rescue, ATP luminescence, 24 h; 0 = TNF only, 100 = no-TNF cells; activation (protection from cell death), % at 10 µM; AID 463075;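 active = activation, meaning protection from cell death, of at least 50% relative to plate controls; inactive = activation below 50%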;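 also: necroptosis triggered by 40 ng/mL TNF-alpha added together with compound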
PfM18AAP inh-2 = PfM18AAP inhibition, confirmation; inhibition, % at 7.35 µM; shares compounds with PfM18AAP inh-1; recombinant PfM18AAP, H-Glu-NHMec fluorogenic cleavage; 28% of 2,400 active; AID 2170;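 active = mean inhibition over replicate wells above the hit cutoff set for the earlier primary screen, cut at about 29% in these data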
CTSL1 confirm = Cathepsin L (human) inhibition, confirmation; inhibition, % at 5.96 µM; shares compounds with PfM18AAP inh-1; 2,400 tested, under 10 active; purified cathepsin L1, Z-Leu-Arg-MCA fluorescence;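 active = average inhibition across replicates above the hit cutoff set in the earlier primary screen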
Target sequence (P07711 whole entry, looked up): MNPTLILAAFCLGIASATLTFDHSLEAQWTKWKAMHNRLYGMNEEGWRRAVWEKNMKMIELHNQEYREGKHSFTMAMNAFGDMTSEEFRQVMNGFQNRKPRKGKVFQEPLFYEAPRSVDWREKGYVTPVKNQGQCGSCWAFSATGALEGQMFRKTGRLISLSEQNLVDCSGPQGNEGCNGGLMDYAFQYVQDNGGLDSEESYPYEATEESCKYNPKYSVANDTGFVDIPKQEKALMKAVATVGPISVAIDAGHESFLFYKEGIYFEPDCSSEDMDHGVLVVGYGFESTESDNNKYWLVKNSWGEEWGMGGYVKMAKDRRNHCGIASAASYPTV
Hits are given with their value; 0 = inactive; - = no result shown.

SMILES | PfM18AAP inh-1 | L929 necroptosis | Tb hexokinase | RBBP9 inh | Lipid droplet | TNF death inh | PfM18AAP inh-2 | CTSL1 confirm
COc1ccc(NC(=O)c2ccc3c(c2)NC(=O)CS3)cc1S(=O)(=O)Nc1ccc(Br)cc1 | 32 | 0 | 0 | 0 | 0 | 0 | 0 | 0
Cc1cccc(C(=O)Oc2cccc3c(O)cccc23)c1 | 0 | - | - | - | 0 | - | - | -
COc1ccccc1CNS(=O)(=O)c1ccc(-n2cccn2)cc1 | 0 | - | - | - | 0 | - | - | -
CCOC(=O)Cc1cn2c(=O)cc(CSCC(=O)Nc3ccc(C)c(C)c3)nc2s1 | 0 | 0 | 0 | 0 | - | 0 | - | -
COc1cccc(C(=O)NCc2nnc(SCC(=O)Nc3nccs3)n2-c2cccc(C)c2)c1 | 0 | 0 | 0 | 0 | 0 | 0 | - | -
N#Cc1c(-c2ccccc2)cc(-c2ccccc2)nc1SCC(=O)NCC(=O)O | 38.2 | 0 | 0 | 0 | 0 | 0 | 0 | 0
COc1ccc2c(c1)c(C(=O)N/N=C/c1ccc(O)c(O)c1)c(C)n2C | 51 | 0 | 0 | 0 | 0 | 0 | 40 | 0
CSc1sc(-c2ccnc(SCC(=O)C(C)(C)C)n2)c2c1C(=O)CC(C)(C)C2 | 35 | 0 | 0 | 0 | 0 | 0 | 0 | 0
Cc1ccc(-n2cc[nH]c2=S)c(C)c1 | 0 | 0 | 0 | 0 | 0 | 0 | - | -
Cc1ccc(/C=C/C(=O)Nn2cnnc2)cc1 | 41 | 0 | 0 | 0 | 0 | 0 | 51 | 0
CN(C)c1ccnc(N(Cc2ccccc2)Cc2ccccc2)c1C#N | 0 | 0 | 0 | 0 | 0 | 0 | - | -
Fc1ccc(/C=N/Nc2nn[nH]n2)cc1 | 0 | 0 | 0 | 0 | 0 | 0 | - | -
CC(=O)n1c(Cl)c(NC(=O)CCl)c2ccccc21 | 0 | 0 | 0 | 0 | 0 | 0 | - | -
COc1cc(C(=O)Nc2sc3c(c2C(=O)NCc2ccco2)CCCC3)cc(OC)c1OC | 0 | 0 | 0 | 0 | 0 | 0 | - | -
COc1ccc(C(=O)C(c2ccccc2)N2CCOCC2)cc1 (stereo unspecified) | 0 | 0 | 0 | 0 | - | 0 | - | -
COc1ccc(N2C(=O)/C(=C/c3cccnc3)NC2=S)cc1 | 0 | 0 | 0 | 0 | 0 | 0 | - | -
O=C(COc1ccc(C(=S)N2CCOCC2)cc1Cl)Nc1ccccc1Cl | 42 | 0 | 0 | 0 | 0 | 0 | 0 | 0
CSc1nc2nc3c(cn2n1)C(=O)CC(c1ccccc1)C3 (stereo unspecified) | 34 | 0 | 0 | 0 | 0 | 0 | 0 | 0
CC(Cl)C(=O)NNC(=O)CNS(=O)(=O)c1ccccc1 (stereo unspecified) | 45 | 0 | 0 | 0 | 0 | 0 | 0 | 0
O=C(NCC1CCCO1)c1ccc(CS(=O)(=O)Cc2ccc(F)cc2)o1 (stereo unspecified) | 0 | 0 | 0 | 0 | - | 0 | - | -
Oc1cccc(Nc2c3ccccc3nc3ccccc23)c1 | 37 | - | - | - | 0 | - | 0 | 0
N#CC1=C(N)SC(N)=C(C#N)C1C1CC=CCC1 (stereo unspecified) | 36 | 0 | 0 | 0 | 0 | 0 | 0 | 0
O=c1cc(CN2CCOCC2)c2ccc(O)c(O)c2o1 | 36 | - | - | - | 0 | - | 0 | 0
N=c1ncn(Cc2ccccc2)c2nc(SCCOc3ccccc3)[nH]c12 | 0 | 0 | 0 | 0 | 0 | 0 | - | -
Cc1nn(C)c(-c2n[nH]c(=S)n2-c2ccccc2)c1Cl | 32 | 0 | 0 | 0 | 0 | 0 | 0 | 0
SMILES | PfM18AAP inh-1 | L929 necroptosis | Tb hexokinase | RBBP9 inh | Lipid droplet | TNF death inh | PfM18AAP inh-2 | CTSL1 confirm
C#CCN(C(=O)c1ccc(OC2CCN(Cc3ccccn3)CC2)cc1)C1CCCCC1 | 0 | - | - | - | 0 | - | - | -
S=c1[nH]nc(Cn2nnc3ccccc32)n1-c1ccc(Cl)cc1 | 39 | 0 | 0 | 0 | 0 | 0 | 0 | 0
O=C(/C=C/c1cccnc1)c1ccc(O)cc1 | 0 | 0 | 0 | 0 | 0 | 0 | - | -
S=C(NCCCN1CCOCC1)N(Cc1ccccc1)Cc1ccccc1 | 0 | - | - | - | 0 | - | - | -
S=c1[nH]nc(Cn2cnc3ccccc32)n1-c1ccccc1 | 42 | 0 | 0 | 0 | 0 | 0 | 0 | 0
CC(C(=O)Nc1ncn[nH]1)N1C(=O)c2ccccc2C1=O (stereo unspecified) | 51 | 0 | 0 | 0 | 0 | 0 | 51 | 0
C#CCNc1nc(CC)nc2c1nnn2Cc1ccccc1F | 0 | 0 | 0 | 0 | - | 0 | - | -
COc1cccc(CN2CC(C(=O)NCCc3ccc(C)o3)CCC2=O)c1 (stereo unspecified) | 0 | - | - | - | 0 | - | - | -
CC(/C=N/n1c(-c2ccco2)n[nH]c1=S)=C\c1ccco1 | 32 | 0 | 0 | 0 | 0 | 0 | 0 | 0
CCN(CC)CCNC(=O)C(=O)Nc1cc2c3c(c1)CCC(=O)N3CCC2 | 0 | - | - | - | 0 | - | - | -
O=[N+]([O-])/C(=C\Nc1ccccc1Cl)S(=O)(=O)c1ccccc1 | 0 | 0 | 0 | 0 | - | 0 | - | -
CCCCOC(=O)Nc1ccc(S(=O)(=O)Nn2cnnc2)cc1 | 50 | 0 | 0 | 0 | 0 | 0 | 50 | 0
COC(=O)COc1c(Cl)cc(C(c2c(C)[nH][nH]c2=O)c2c(C)[nH][nH]c2=O)cc1OC | 34 | - | - | - | 0 | - | 0 | 0
COc1ccc(N2CCN(CC(=O)c3ccc(O)cc3O)CC2)cc1 | 37 | - | - | - | 0 | - | 0 | 0
COc1ccc(CCC(=O)NNC(=O)Nc2cccc(Cl)c2)cc1 | 0 | - | - | - | 0 | - | - | -
CCC(CC)c1ncc[nH]1 | 0 | 0 | 0 | 0 | 0 | 0 | - | -
O=C1c2ccccc2NC(c2ccc(O)c(O)c2)N1c1ccccc1Cl (stereo unspecified) | 57 | - | - | - | 0 | - | 56 | 0
O=C(COc1ccc(F)cc1)c1c(O)cc(O)cc1O | 33 | 0 | 0 | 0 | 0 | 0 | 0 | 0
COc1ccc(OC)c(NC(=O)NC2(C(F)(F)F)Oc3ccccc3O2)c1 | 63 | 0 | 0 | 0 | - | 0 | 0 | 0
CNC(=O)N(O)C1N(C)C(=O)N(CC(=O)OC)C1(C)C (stereo unspecified) | 37 | 0 | 0 | 0 | - | 0 | 0 | 0
Cc1ccc(NS(=O)(=O)c2cc(NC(=O)c3ccc4c(c3)NC(=O)CS4)ccc2C)c(C)c1 | 48 | 0 | 0 | 0 | 0 | 0 | 0 | 0
O=C(CCS(=O)(=O)c1ccc(F)cc1)Nc1nc(-c2ccncc2)cs1 | 52 | - | - | - | 0 | - | 0 | 0
CCOC(=O)/C=C1\SCC(=O)N1CC(=O)Nc1cccc(F)c1 | 0 | 0 | 0 | 0 | 0 | 0 | - | -
COc1ccc2nc(C)cc(SCC(=O)N/N=C/c3ccc(O)c(O)c3)c2c1 | 60 | 0 | 0 | 0 | 0 | 0 | 63 | 0
CC1CCC(NC(=O)c2nn(C)c3c2CSc2ccccc2-3)CC1 (stereo unspecified) | 0 | - | - | - | 0 | - | - | -
O=[N+]([O-])c1ccc(NCCCNS(=O)(=O)c2ccccc2)c(Cl)c1 | 0 | 0 | 0 | 0 | 0 | 0 | - | -
O=[N+]([O-])c1ccc(N/N=C/c2ccc(OCc3cccc4ccccc34)cc2)nc1 | 44.8 | 0 | 0 | 0 | 0 | 0 | 0 | 0
COc1ccc(CCN=C(N)NS(=O)(=O)c2cc(F)ccc2F)cc1 | 0 | - | - | - | 0 | - | - | -
CCN(C(=O)CSc1ccc2c(c1)OCCO2)C1CCS(=O)(=O)C1 (stereo unspecified) | 0 | 0 | 0 | 0 | - | 0 | - | -

Compound activity (PubChem)
